Assay outcomes (PubChem)
M4 PAM = CHRM4 positive allosteric modulation | P08173 | CHO-K1 hM4/Gqi5, Fluo-8 calcium fluorescence, ACh EC20; 0% = ACh EC20, 100% = maximal ACh | activation, % at 3 µM | 0.4% of 360,000 active | AID 624126;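 active means activation above its plate's cutoff, the mean activation of sample wells plus 3 SD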
CHRM5 antagonist = CHRM5 antagonism in calcium assay; P08912; CHO-hM5 cells, Fluo-8 calcium fluorescence, ACh EC80; inhibition, % at 3 µM; 0.59% of 360,000 active; AID 624040;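 active means inhibition above a per-plate cutoff, the mean of that plate's test compounds plus 3 SD, cut at about 27% in these data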;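 further: 0% = acetylcholine EC80 with DMSO and 100% = DMSO without agonist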
Target sequence (P08912 whole entry, looked up): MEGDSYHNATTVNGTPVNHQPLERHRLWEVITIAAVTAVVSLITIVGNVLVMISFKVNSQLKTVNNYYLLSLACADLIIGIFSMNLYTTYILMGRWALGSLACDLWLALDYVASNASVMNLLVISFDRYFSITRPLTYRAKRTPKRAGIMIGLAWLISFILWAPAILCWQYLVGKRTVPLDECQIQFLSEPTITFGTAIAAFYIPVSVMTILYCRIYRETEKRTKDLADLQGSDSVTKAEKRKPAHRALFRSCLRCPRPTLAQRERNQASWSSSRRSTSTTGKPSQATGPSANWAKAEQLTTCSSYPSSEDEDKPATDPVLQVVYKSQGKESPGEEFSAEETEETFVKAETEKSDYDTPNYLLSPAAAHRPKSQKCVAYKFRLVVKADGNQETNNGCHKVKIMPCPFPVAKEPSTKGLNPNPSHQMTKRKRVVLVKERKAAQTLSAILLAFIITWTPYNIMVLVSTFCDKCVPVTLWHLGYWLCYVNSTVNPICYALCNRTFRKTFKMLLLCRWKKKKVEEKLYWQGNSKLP
CHRM5 agonist = agonists of human muscarinic M5 receptor (CHRM5); P08912; CHO-K1 hM5 cells, Fluo-8 calcium fluorescence; 0% DMSO wells, 100% maximal acetylcholine response; activation, % at 3 µM; 0.19% of 360,000 active; AID 624037;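 active means activation above the run's mean over test compounds plus 3 SD, cut at about 23% in these data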;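 further: signal is peak over basal fluorescence ratio across the kinetic read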
M4 ag = CHRM4 agonism in calcium assay | activation, % at 3 µM | CHO-K1 hM4/Gqi5, Fluo-8 calcium fluorescence; vehicle 0%, full acetylcholine response 100% | 0.14% of 360,000 active | AID 624127;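 active means activation above the run mean over all test wells plus 3 SD, cut at about 32% in these data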;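 further: peak over basal fluorescence ratio per well then scaled between controls; 0% = DMSO wells and 100% = acetylcholine at EC100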
M4 antag = CHRM4 antagonism in calcium assay; inhibition, % at 3 µM; CHO-hM4 cells, ACh EC80, Fluo-8 calcium fluorescence; 0.73% of 360,000 active;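 active means inhibition above its plate's cutoff, the mean inhibition of sample wells plus 3 SD, cut at about 27% in these data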;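 further: 0% = acetylcholine EC80 with DMSO and 100% = DMSO without agonist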
M5 PAM = CHRM5 positive allosteric modulation; CHO-K1 hM5, Fluo-8 calcium, ACh EC20 PAM; 0% = ACh EC20, 100% = ACh EC100; activation, % at 3 µM; P08912; 0.3% of 360,000 active;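 active means activation above the run cutoff, the mean activation of all test compounds plus 3 SD, cut at about 18% in these data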
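System: CHO-K1 hM5 cells. Reagent: acetylcholine, EC20 level. Compound dosing: single dose, 3 µM nominal final test concentration. Timing: Post-acetylcholine fluorescence recording 140 s. Detection: Fluo-8 calcium fluorescence. Read-out: % activation, ACh-normalized. Benchmarks: ACh EC20 and EC100 wells. Repeats: singlicate, one well per test compound.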
An asterisk follows results filed as active; ! = not confirmed by another sample. A selection: hits, their analogues and other compounds. The true share with any hit is near 1.9%.

SMILES	M4 PAM	CHRM5 antagonist	CHRM5 agonist	M4 ag	M4 antag	M5 PAM
COC(=O)C1=C(C(=O)OC)C2OC1c1cc3ccccc3cc12	-10	17	0	14	96*	-7
NC(Cc1ccccc1)Cc1ccccc1	5	12	-2	2	-2	4
C[N+](C)(C)CC#CCN1CCCC1=O	-20	98*	99*	107*	95*	-13
CN1C(=O)CCC2(C)C1=CCC1C2CCC2(C)C1CCC2(C)O (stereo unspecified)	13	-7	4	2	-4	18*
O=C(CCC(=O)N1C[C@H]2C[C@@H](C1)c1cccc(=O)n1C2)NCc1cccc(C(F)(F)F)c1	-17	4	1	-1	99*	0
CS(=O)(=O)c1ccc(C2=C(CNC(=O)c3nccs3)[C@H]3CC[C@@H](C2)N3CCOc2ccccc2)cc1	-14	13	-3	2	49*	-13
COc1ccc(NC2Oc3cc4c(cc3C(c3cc(OC)c(OC)c(OC)c3)C2C)OCO4)cc1 (stereo unspecified)	13	-11	3	1	-15	19*
C=C1C(C)C2C(Cc3ccccc3)NC(=O)C23C(OC(C)=O)C=CC(C)(O)CC(C)CC=CC3C1O (stereo unspecified)	7	-12	4	2	-19	21*
CCOC(=O)[C@]12Cc3cc(Cl)ccc3[C@H]1N(C1CCCCC1)C(=O)c1ccccc12	1	2	24*	-2	30*	12
CON(C)C(=O)Nc1ccc(Cl)cc1	16	-3	0	2	2	5
C#CCNc1ccncc1S(=O)(=O)NC(=O)NC(C)C	-2	-3	1	0	-6	-1
O=C(N/N=C/c1c(O)n(C2CCCCC2)c(=S)[nH]c1=O)c1ccccc1	0	7	-4	-1	-23	-3
Cc1ccccc1NP(=O)(Oc1ccccc1F)Oc1ccccc1F	-13	12	2	13	14	-15
CC(C)N(CCC(C(N)=O)(c1ccccc1)c1ccccn1)C(C)C (stereo unspecified)	-16	39*!	-2	0	22	-18
CCc1ccc(-n2c(O)c(/C=N/N3CCCCC3c3cccnc3)c(=O)[nH]c2=O)cc1 (stereo unspecified)	11	-11	3	0	0	19*
CC(C)[N+]12CCC(CC1)C(C(O)(c1ccccc1)c1ccccc1)C2 (stereo unspecified)	-15	43*	-21	-1	54*	-30
O=C(N/N=C/C1C(=O)NC(=S)N(c2ccccc2)C1=O)c1cc(Br)c(O)c(Br)c1 (stereo unspecified)	-12	30*	1	7	9	-19
CCOC(=O)[C@]12Cc3cc(OC)ccc3[C@H]1N(C1CCCCC1)C(=O)c1ccccc12	-2	3	20	-2	20	9
COC(=O)C1=C(c2ccc3ccccc3c2)C[C@@H]2CC[C@H]1N2C	2	6	-12	2	2	-5
CCC(C)NC(=O)c1c(N)n(Cc2ccc3c(c2)OCO3)c2nc3ccccc3nc12 (stereo unspecified)	5	-5	9	4	-9	19*
CS(=O)(=O)c1ccc(C2=C(CNC(=O)c3cccs3)[C@H]3CC[C@@H](C2)N3CCOc2ccccc2)cc1	-8	9	-4	1	14	-14
O=C(c1ccc(Cl)cc1)C1CCCN(Cc2cccc3ncccc23)C1 (stereo unspecified)	-36	34*	-13	5	20	-37
COc1cc(C2c3cc4c(cc3CC3COC(=O)C32)OCO4)cc(OC)c1OC (stereo unspecified)	3	1	-1	1	-9	6
C=CCn1c(O)c(C(C)=Nc2ccc(NC(C)=O)cc2)c(=O)[nH]c1=O	21*	-5	-1	0	-6	4
COc1ccc(-n2nnnc2C(c2ccccc2)N2CCC(n3c(=O)[nH]c4ccccc43)CC2)cc1 (stereo unspecified)	-12	22	6	19	25	-18
SMILES	M4 PAM	CHRM5 antagonist	CHRM5 agonist	M4 ag	M4 antag	M5 PAM
C1CC2OC2CC1C1CO1 (stereo unspecified)	2	3	3	1	-5	2
CC1OC(C[N+](C)(C)C)CC1O (stereo unspecified)	-19	95*	102*	71*	30*	-13
COc1ccc(C(=O)C2CCCN(Cc3cnc(C)s3)C2)cc1OC (stereo unspecified)	-11	-3	-10	1	5	-3
C/C(Cl)=C/CC1(CN2CCCC2=O)C(=O)NC(=O)NC1=O	8	-3	-1	0	3	2
Nc1ccc2nonc2c1[N+](=O)[O-]	-9	6	4	9	11	-2
O=C1C2CCN(CC2)[C@@H]1Cc1ccc2ccccc2c1O	-23	30*	-6	2	47*	-17
Cc1ccc(N=Nc2c(O)[nH]c(=O)[nH]c2=O)c([N+](=O)[O-])c1	-9	4	0	0	5	1
COc1ccc(-n2nnnc2C(c2cccs2)N2CCC(n3c(=O)[nH]c4ccccc43)CC2)cc1 (stereo unspecified)	-9	7	4	18	36*	-21
Cc1ccc(-c2cc(-c3ccc(C)cc3)[n+](-c3ccc(C(=O)O)cc3)c(-c3ccc(C)cc3)c2)cc1	3	7	-2	0	-11	7
CCCCCCC[n+]1ccc(-c2cc[n+](CCCCCCC)cc2)cc1	-7	-3	-7	0	4	-6
COC(=O)C1=C(c2ccc(F)cc2F)C[C@@H]2CC[C@H]1N2C(=O)NCCCOC(C)C	6	6	-2	1	3	-2
O=C1C2CCN(CC2)C1Cc1ccc(OCc2ccccc2)cc1 (stereo unspecified)	-7	7	-4	5	-7	-2
CC(=O)OC1(c2ccccc2)CC(C(C)(C)C)CN(C(C)(C)C)C1 (stereo unspecified)	-2	9	0	1	3	-7
CC(C)c1ccc(-n2c(O)c(C=NC(CCS(C)=O)C(=O)O)c(=O)[nH]c2=S)cc1 (stereo unspecified)	6	9	-6	0	8	2
CC1=CC2OC3CC4OC(=O)C=CC=CC(=O)OCCC(C)C(O)C(=O)OCC2(CC1)C4(C)C31CO1 (stereo unspecified)	-9	12	6	19	19	-36
N=c1c[n+](CC23CC4CC(CC(C4)C2)C3)[n-]o1	12	-10	-8	2	-10	-2
C[N+]12CCC(CC1)C(C(O)(c1cccc(Cl)c1)c1cccc(Cl)c1)C2 (stereo unspecified)	-15	74*	-20	0	87*	-30
Brc1ccc(-[n+]2c(-c3ccccc3)cc(-c3ccccc3)cc2-c2ccccc2)cc1	-12	25	-9	2	40*	-41
CNS(=O)(=O)c1ccc(N=Cc2c(O)n(-c3ccccc3)c(=O)[nH]c2=O)cc1	2	3	-3	2	1	-3
